The values below come from ChEMBL document CHEMBL1124672, “A minor modification of residue 1 in potent vasopressin antagonists dramatically reduces agonist activity” (J Med Chem, 1989).

Numbered stars: 1 amine (or outer) side, 2 acyl side, 3 side chain; on linkers, the order of the positions; unused ones are H or OH. Bridge positions count the residues as written; N and C are the ends. Square brackets hold non-standard residues; d marks the D form. Peptide text beside a SMILES is read from it. X1 = O=C(CC1(S[*:2])CCCCC1)[*:1]

In one data set the test system is Rattus norvegicus. Put plainly: Effective dose of compound required to lower urine osmolality to 300 mOsm/kg H2O in rat. It counts as functional. In a few lines:
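Hydropenic rat model. ED300 (µg/kg) is the dose reducing urine osmolality from hydropenic levels to plasma osmolality level, 300 mOsm/kg H2O.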

The subject of data set [1] is Canis familiaris. Kind of data set: Compound was tested for the maximum urine osmolality with a dose of 100 ug/kg compound in dog. The data set is classed as ADME, organism-based, Canis lupus familiaris. The settings on record: in vivo, 0.1 mg/kg. In a few lines: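 Adult female mongrel dogs, lightly restrained supine, food withheld 18 h, water-loaded (tap water 5% body weight by gavage). 3% dextrose infused intravenously until Uosm below 70 mOsm/kg H2O, then matched to urine output. After 20 min baseline, indomethacin 2 mg/kg load + 3 mg/kg per h for 20 min, then single i.v. bolus 100 µg/kg or vehicle. Uosm by freezing point depression, every 10 min for 3 h; maximum Uosm, mean ±SE.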

A short description of data set [2]: Compound was evaluated for inhibition of vasopressin-stimulated adenylate cyclase in human medullary preparation. In a few lines:
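Human renal medullary tissue; inhibition of vasopressin-stimulated adenylate cyclase, reported as inhibition constant Ki.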

The test system of data set [3] is Canis familiaris. Kind of data set: Compound was tested for the maximum urine osmolality with a dose of 100 ug/kg compound in dog. It counts as ADME, organism-based, Canis lupus familiaris. The settings on record: in vivo, 0.1 mg/kg. In a few lines: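 Adult female mongrel dogs, fasted 18 h with water allowed, hydrated orally with tap water (5% body weight), bladder-catheterized. 3% dextrose iv to baseline water diuresis (Uosm <70 mOsm/kg H2O). Indomethacin 2 mg/kg load + 3 mg/kg per h. Single iv bolus of 100 µg/kg peptide or vehicle. Uosm by freezing point depression every 10 min for 3 h; maximum value, mean ±SE.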

The subject of data set [4] is Vasopressin V2 receptor (Sus scrofa). Kind of data set: Binding affinity of compound towards Vasopressin receptor by binding [3H]LVP to pig renal medullary preparation. The settings on record: Renal medulla.

`CCOc1ccc(C[C@H]2NC(=O)CC3(CCCCC3)SSC[C@@H](C(=O)N3CCC[C@H]3C(=O)N[C@@H](CCCN=C(N)N)C(N)=O)NC(=O)[C@H](CC(N)=O)NC(=O)[C@H](C(C)C)NC(=O)[C@H](Cc3ccccc3)NC2=O)cc1` ([dY](Et)FVNCPR-NH2; linker N-5 via X1): the ED300 in the data set on Rattus norvegicus was determined as 0.015 mg/kg. As to `CCOc1ccc(C[C@H]2NC(=O)CC3(CCC(C)CC3)SSC[C@@H](C(=O)N3CCC[C@H]3C(=O)N[C@@H](CCCN=C(N)N)C(=O)NCC(N)=O)NC(=O)[C@H](CC(N)=O)NC(=O)[C@H](C(C)C)NC(=O)[C@H](Cc3ccccc3)NC2=O)cc1` (stereo partly specified) [listing 1 of 2 here], in the data set on Canis familiaris [1], the “Max Uosm” value amounted to 85 mOsmol kg-1. Besides, in data set [2], the Ki (as a rule, a measure of affinity in units of concentration, obtained from inhibition or displacement) was 4.3 nM. With `CCOc1ccc(C[C@H]2NC(=O)CC3(CCCCC3)SSC[C@@H](C(=O)N3CCC[C@H]3C(=O)N[C@@H](CCCN=C(N)N)C(=O)NCC(N)=O)NC(=O)[C@H](CC(N)=O)NC(=O)[C@H](C(C)C)NC(=O)[C@H](Cc3ccccc3)NC2=O)cc1` ([dY](Et)FVNCPRG-NH2; linker N-5 via X1) [listing 1 of 2 here], the “Max Uosm” value with Canis familiaris [1] worked out at 1216 mOsmol kg-1. The compound further came in with a Ki in data set [2] of 4.6 nM. With `CCOc1ccc(C[C@H]2NC(=O)CC3(CCC(C)CC3)SSC[C@@H](C(=O)N3CCC[C@H]3C(=O)N[C@@H](CCCNC(=N)N)C(N)=O)NC(=O)[C@H](CC(N)=O)NC(=O)[C@H](C(C)C)NC(=O)[C@H](Cc3ccccc3)NC2=O)cc1` (stereo in doubt; 2), the “Max Uosm” value in the data set on Canis familiaris [3] turned out to be 91 mOsmol kg-1. In the data set with Rattus norvegicus, `CCOc1ccc(C[C@H]2NC(=O)CC3(CCC(C)CC3)SSC[C@@H](C(=O)N3CCC[C@H]3C(=O)N[C@@H](CCCN=C(N)N)C(N)=O)NC(=O)[C@H](CC(N)=O)NC(=O)[C@H](C(C)C)NC(=O)[C@H](Cc3ccccc3)NC2=O)cc1` (stereo in doubt; 3) had an ED300 of 0.022 mg/kg. Still for that read-out and setting: the figure for `CCOc1ccc(C[C@H]2NC(=O)CC3(CCC(C)CC3)SSC[C@@H](C(=O)N3CCC[C@H]3C(=O)N[C@@H](CCCN=C(N)N)C(N)=O)NC(=O)[C@H](CC(N)=O)NC(=O)[C@H](C(C)C)NC(=O)[C@H](Cc3ccccc3)NC2=O)cc1` (stereo in doubt; 2) is 0.045 mg/kg. As for `CCOc1ccc(C[C@@H]2NC(=O)CC3(CCCCC3)SSC[C@H](C(=O)N[C@@H](CCCN=C(N)N)C(=O)N[C@@H](CCCN=C(N)N)C(N)=O)NC(=O)[C@@H](CC(N)=O)NC(=O)[C@H](C(C)C)NC(=O)[C@@H](Cc3ccccc3)NC2=O)cc1`, in data set [4], the K Bind is 4.5 nM. Also, the “Max Uosm” value in the data set on Canis familiaris [1] is reported as 469 mOsmol kg-1. The same compound came in with an ED300 in the data set with Rattus norvegicus of 0.0135 mg/kg. The compound further showed a Ki in data set [2] of 4.5 nM. `CCOc1ccc(C[C@H]2NC(=O)CC3(CCCCC3)SSC[C@@H](C(=O)N3CCC[C@H]3C(=O)N[C@@H](CCCN=C(N)N)C(=O)NCC(N)=O)NC(=O)[C@H](CC(N)=O)NC(=O)[C@H](C(C)C)NC(=O)[C@H](Cc3ccccc3)NC2=O)cc1` ([dY](Et)FVNCPRG-NH2; linker N-5 via X1) [listing 2 of 2 here] had an ED300 in the data set on Rattus norvegicus of 0.011 mg/kg. For the compound `CCOc1ccc(C[C@H]2NC(=O)CC3(CCC(C)CC3)SSC[C@@H](C(=O)N3CCC[C@H]3C(=O)N[C@@H](CCCNC(=N)N)C(N)=O)NC(=O)[C@H](CC(N)=O)NC(=O)[C@H](C(C)C)NC(=O)[C@H](Cc3ccccc3)NC2=O)cc1` (stereo in doubt; 3), the “Max Uosm” value in the data set on Canis familiaris [1] is given as 613 mOsmol kg-1.

As for `CCOc1ccc(C[C@H]2NC(=O)CC3(CCCCC3)SSC[C@@H](C(=O)N3CCC[C@H]3C(=O)N[C@@H](CCCNC(=N)N)C(N)=O)NC(=O)[C@H](CC(N)=O)NC(=O)[C@H](C(C)C)NC(=O)[C@H](Cc3ccccc3)NC2=O)cc1` ([dY](Et)FVNCPR-NH2; linker N-5 via X1), the “Max Uosm” value with Canis familiaris [1] was 1625 mOsmol kg-1. The same compound displayed a Ki in data set [2] of 3.6 nM. For `CCOc1ccc(C[C@@H]2NC(=O)CC3(CCC(C)CC3)SSC[C@H](C(=O)N[C@@H](CCCN=C(N)N)C(=O)N[C@@H](CCCN=C(N)N)C(N)=O)NC(=O)[C@H](CC(N)=O)NC(=O)[C@H](C(C)C)NC(=O)[C@H](Cc3ccccc3)NC2=O)cc1` (stereo partly specified), in data set [4], the K Bind amounted to 4.2 nM. For the same compound, the “Max Uosm” value with Canis familiaris [1] came out at 103 mOsmol kg-1. Further, the ED300 with Rattus norvegicus was found to be 0.046 mg/kg. This compound came in with a Ki in data set [2] of 3.9 nM. The compound `CCOc1ccc(C[C@H]2NC(=O)CC3(CCC(C)CC3)SSC[C@@H](C(=O)N3CCC[C@H]3C(=O)N[C@@H](CCCN=C(N)N)C(=O)NCC(N)=O)NC(=O)[C@H](CC(N)=O)NC(=O)[C@H](C(C)C)NC(=O)[C@H](Cc3ccccc3)NC2=O)cc1` (stereo partly specified) [listing 2 of 2 here] displayed an ED300 in the data set on Rattus norvegicus of 0.025 mg/kg.
